ChEMBL document CHEMBL1667822, “Selective antagonists of mouse trace amine-associated receptor 1 (mTAAR1): discovery of EPPTB (RO5212773)” (Bioorg Med Chem Lett, 2011)

Assays:
[1] = biological target: D(2) dopamine receptor (Homo sapiens) (UniProt P14416); experiment: Displacement of [3H]spiperone from human recombinant dopamine D2S receptor expressed in HEK293 cells; type: cell-based; conditions: concentration not given here
[2] = biological target: Neuromedin-K receptor (Homo sapiens) (UniProt P29371); experiment: Displacement of [3H]SR 142801 from human recombinant NK3 receptor expressed in CHO cells; type: cell-based; conditions: concentration not given here
Sequence of Neuromedin-K receptor (Homo sapiens) (P29371 whole entry): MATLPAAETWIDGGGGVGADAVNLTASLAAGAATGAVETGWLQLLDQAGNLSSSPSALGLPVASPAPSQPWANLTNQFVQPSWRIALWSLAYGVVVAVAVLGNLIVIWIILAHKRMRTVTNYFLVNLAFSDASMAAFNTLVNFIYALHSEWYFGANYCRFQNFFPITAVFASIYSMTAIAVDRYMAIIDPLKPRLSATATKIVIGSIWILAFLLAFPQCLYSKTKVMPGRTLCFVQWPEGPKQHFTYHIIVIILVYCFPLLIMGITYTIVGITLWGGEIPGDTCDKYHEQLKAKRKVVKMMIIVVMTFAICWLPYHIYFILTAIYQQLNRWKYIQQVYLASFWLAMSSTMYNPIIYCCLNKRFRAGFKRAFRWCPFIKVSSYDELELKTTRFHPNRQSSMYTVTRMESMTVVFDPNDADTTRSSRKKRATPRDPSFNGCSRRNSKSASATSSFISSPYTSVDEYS

[3] = Clearance in mouse at 2.5 mg/kg, iv; type: ADME, organism-based; design: dose 2.5 mg/kg, route intravenous; conditions: in vivo
How it was run: (§1)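 Single-dose pharmacokinetics in mice comparing parenteral routes: intravenous at 2.5 mg/kg and intraperitoneal at 5 mg/kg. Plasma concentrations were followed over time. Bioavailability was derived for the ip route, and Cmax was taken from the ip plasma profile.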

[4] = biological target: Adenosine receptor A2a (Homo sapiens) (UniProt P29274); experiment: Displacement of [3H]CGS21680 from human recombinant A2A receptor expressed in HEK293 cells; type: cell-based; conditions: concentration not given here
[5] = Bioavailability in mouse at 5 mg/kg, ip; type: ADME, organism-based; conditions: in vivo; how it was run: as §1
[6] = biological target: Kappa-type opioid receptor (Rattus norvegicus) (UniProt P34975); experiment: Displacement of [3H]U69593 from rat recombinant kappa opioid receptor expressed in CHO cells; type: cell-based; conditions: concentration not given here
[7] = biological target: Neuropeptide Y receptor type 2 (Homo sapiens) (UniProt P49146); experiment: Displacement of [125I]peptide YY from human recombinant Y2 receptor expressed in KAN-TS cells; type: cell-based; conditions: concentration not given here
[8] = biological target: 5-hydroxytryptamine receptor 1A (Homo sapiens) (UniProt P08908); experiment: Displacement of [3H]8-OH-DPAT from human recombinant 5HT1A receptor expressed in HEK293 cells; type: cell-based; conditions: concentration not given here
Rattus norvegicus [9] = species on record: Rattus norvegicus; experiment: Displacement of [3H]batrachotoxinin from sodium channel in rat cerebral cortex; type: tissue-based; conditions: concentration not given here
[10] = biological target: Type-1 angiotensin II receptor (Homo sapiens) (UniProt P30556); experiment: Displacement of [125I][Sar1,Ile8]-AT II from human recombinant AT1 receptor expressed in HEK293 cells; type: cell-based; conditions: concentration not given here
Sequence of Type-1 angiotensin II receptor (Homo sapiens) (P30556 whole entry): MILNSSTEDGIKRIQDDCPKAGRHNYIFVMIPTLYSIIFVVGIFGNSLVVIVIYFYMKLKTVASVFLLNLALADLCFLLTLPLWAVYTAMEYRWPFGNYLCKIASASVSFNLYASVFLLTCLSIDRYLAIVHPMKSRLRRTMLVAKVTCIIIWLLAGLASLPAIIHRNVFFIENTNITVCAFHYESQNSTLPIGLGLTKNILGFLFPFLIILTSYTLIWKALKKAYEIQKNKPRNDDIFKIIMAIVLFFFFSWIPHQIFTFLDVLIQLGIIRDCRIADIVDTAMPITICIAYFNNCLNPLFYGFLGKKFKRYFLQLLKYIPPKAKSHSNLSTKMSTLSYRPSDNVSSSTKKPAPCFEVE

[11] = Half life in mouse at 2.5 mg/kg, iv; type: ADME, organism-based; design: dose 2.5 mg/kg, route intravenous; conditions: in vivo; how it was run: as §1
[12] = biological target: Trace amine-associated receptor 1 (Mus musculus, UniProt Q923Y8); experiment: Inhibition of mouse TAAR1
Sequence of Trace amine-associated receptor 1 (Mus musculus, UniProt Q923Y8) (Q923Y8 whole entry): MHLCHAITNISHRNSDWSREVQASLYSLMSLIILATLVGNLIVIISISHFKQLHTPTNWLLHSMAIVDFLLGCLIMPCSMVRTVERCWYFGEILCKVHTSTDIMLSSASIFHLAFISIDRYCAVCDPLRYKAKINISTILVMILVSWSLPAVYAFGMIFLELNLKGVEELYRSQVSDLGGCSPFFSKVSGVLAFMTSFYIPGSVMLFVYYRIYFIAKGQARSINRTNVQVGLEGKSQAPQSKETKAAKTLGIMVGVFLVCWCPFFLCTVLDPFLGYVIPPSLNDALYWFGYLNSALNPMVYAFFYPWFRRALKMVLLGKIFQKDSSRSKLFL

[13] = biological target: Sodium-dependent noradrenaline transporter (Homo sapiens) (UniProt P23975); experiment: Inhibition of human norepinephrine transporter at 10 uM
Sequence of Sodium-dependent noradrenaline transporter (Homo sapiens) (P23975 whole entry): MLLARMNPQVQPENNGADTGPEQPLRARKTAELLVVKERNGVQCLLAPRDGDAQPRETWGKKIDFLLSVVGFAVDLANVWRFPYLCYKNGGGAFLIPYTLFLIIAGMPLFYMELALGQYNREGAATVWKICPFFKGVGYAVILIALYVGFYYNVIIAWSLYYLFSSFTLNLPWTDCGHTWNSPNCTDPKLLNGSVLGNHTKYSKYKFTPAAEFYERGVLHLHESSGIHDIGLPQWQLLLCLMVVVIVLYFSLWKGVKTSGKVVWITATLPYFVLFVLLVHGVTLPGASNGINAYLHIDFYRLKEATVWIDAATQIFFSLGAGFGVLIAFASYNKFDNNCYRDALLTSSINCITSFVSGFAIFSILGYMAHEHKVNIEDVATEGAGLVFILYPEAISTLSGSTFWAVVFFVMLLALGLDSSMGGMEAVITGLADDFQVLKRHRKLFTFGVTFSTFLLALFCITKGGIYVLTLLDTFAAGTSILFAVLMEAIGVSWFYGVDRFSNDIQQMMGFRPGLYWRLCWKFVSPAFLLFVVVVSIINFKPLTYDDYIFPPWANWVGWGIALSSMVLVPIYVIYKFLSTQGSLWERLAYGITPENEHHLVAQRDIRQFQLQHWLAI

[14] = biological target: Galanin receptor type 2 (Homo sapiens) (UniProt O43603); experiment: Displacement of [125I]Galanin from human recombinant GAL2 receptor expressed in CHO cells; type: cell-based; conditions: concentration not given here
Sequence of Galanin receptor type 2 (Homo sapiens) (O43603 whole entry): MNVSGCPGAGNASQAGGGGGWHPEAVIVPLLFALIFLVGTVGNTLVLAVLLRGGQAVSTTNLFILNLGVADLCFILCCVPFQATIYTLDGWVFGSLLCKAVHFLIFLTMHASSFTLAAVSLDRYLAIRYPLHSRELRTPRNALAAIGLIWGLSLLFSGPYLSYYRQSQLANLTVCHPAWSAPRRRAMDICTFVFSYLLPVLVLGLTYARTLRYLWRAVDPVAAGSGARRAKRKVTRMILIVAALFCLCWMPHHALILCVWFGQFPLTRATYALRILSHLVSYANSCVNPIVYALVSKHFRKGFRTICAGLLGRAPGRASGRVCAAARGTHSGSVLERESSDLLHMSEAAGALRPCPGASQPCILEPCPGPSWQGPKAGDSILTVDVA

[15] = biological target: Adenosine receptor A1 (Homo sapiens) (UniProt P30542); experiment: Displacement of [3H]DPCPX from human recombinant A1 receptor expressed in CHO cells; type: cell-based; conditions: concentration not given here
[16] = biological target: Muscarinic acetylcholine receptor M3 (Homo sapiens) (UniProt P20309); experiment: Displacement of [3H]4-DAMP from human recombinant muscarinic M3 receptor expressed in CHO cells; type: cell-based; conditions: concentration not given here
Sequence of Muscarinic acetylcholine receptor M3 (Homo sapiens) (P20309 whole entry, looked up): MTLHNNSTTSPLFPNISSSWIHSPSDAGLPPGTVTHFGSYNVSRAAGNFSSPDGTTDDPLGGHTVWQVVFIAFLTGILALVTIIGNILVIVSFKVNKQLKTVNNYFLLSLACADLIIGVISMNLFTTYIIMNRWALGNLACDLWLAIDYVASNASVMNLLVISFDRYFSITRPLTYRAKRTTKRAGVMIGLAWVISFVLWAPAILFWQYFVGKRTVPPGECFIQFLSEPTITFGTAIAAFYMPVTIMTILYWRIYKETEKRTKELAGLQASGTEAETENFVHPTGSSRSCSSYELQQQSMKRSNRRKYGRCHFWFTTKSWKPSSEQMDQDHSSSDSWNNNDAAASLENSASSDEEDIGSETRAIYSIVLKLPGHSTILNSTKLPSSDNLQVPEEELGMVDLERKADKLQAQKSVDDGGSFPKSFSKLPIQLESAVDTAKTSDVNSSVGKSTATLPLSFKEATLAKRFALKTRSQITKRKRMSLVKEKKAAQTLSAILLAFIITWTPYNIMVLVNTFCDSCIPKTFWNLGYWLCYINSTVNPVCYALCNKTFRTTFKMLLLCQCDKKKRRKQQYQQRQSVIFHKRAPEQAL

[17] = biological target: C-X-C chemokine receptor type 2 (Homo sapiens) (UniProt P25025); experiment: Displacement of [125I]IL-8 from human recombinant CXCR2 receptor expressed in HEK293 cells; type: cell-based; conditions: concentration not given here
Sequence of C-X-C chemokine receptor type 2 (Homo sapiens) (P25025 whole entry): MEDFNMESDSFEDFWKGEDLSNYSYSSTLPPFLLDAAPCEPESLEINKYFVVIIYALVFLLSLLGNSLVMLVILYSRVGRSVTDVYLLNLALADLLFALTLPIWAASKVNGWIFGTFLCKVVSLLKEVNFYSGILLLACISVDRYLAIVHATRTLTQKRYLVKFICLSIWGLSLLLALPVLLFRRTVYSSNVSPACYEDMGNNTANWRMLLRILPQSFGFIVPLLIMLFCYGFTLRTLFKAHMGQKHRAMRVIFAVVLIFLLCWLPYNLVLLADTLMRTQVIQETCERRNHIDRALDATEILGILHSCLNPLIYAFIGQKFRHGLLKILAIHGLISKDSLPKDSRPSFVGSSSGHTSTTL

[18] = biological target: Trace amine-associated receptor 1 (Rattus norvegicus, UniProt Q923Y9); experiment: Antagonist activity at rat TAAR1 assessed as reversal of endogenous beta-PEA effect; type: functional
Sequence of Trace amine-associated receptor 1 (Rattus norvegicus, UniProt Q923Y9) (Q923Y9 whole entry): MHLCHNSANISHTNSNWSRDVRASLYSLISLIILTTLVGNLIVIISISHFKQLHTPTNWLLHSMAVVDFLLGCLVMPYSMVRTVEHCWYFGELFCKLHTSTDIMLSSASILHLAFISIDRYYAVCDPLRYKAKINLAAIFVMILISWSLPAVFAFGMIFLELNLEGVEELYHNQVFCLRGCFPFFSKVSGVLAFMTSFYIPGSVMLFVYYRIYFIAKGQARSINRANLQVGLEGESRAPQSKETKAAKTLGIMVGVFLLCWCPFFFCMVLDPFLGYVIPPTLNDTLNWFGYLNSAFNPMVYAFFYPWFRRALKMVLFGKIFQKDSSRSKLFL
How it was run: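 cAMP functional assay in vitro measuring reversal of the effect of endogenous agonist beta-PEA; 100% antagonistic efficacy defined as 0% min% stimulation. Residual stimulation by beta-PEA recorded at the maximum test-compound concentration. Values are the average of at least two independent experiments; duplicates typically within a twofold margin.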

Rattus norvegicus [19] = species on record: Rattus norvegicus; experiment: Displacement of [3H]flunitrazepam from BZD receptor in rat cerebral cortex; type: tissue-based; conditions: concentration not given here
[20] = Ratio of drug level in brain to plasma in mouse at 5 mg/kg, ip; type: ADME, organism-based; design: dose 5 mg/kg, route intraperitoneal; conditions: read-out: BPR
How it was run: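 Single-dose pharmacokinetics in mice with parenteral dosing, either 2.5 mg/kg iv or 5 mg/kg ip. Drug levels were measured in plasma, with brain exposure taken as the brain/plasma concentration ratio.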

[21] = biological target: monoamine oxidase-A (MAO-A) (Rattus norvegicus, UniProt P21396); experiment: Inhibition of rat monoamine oxidase-A at 10 uM
[22] = biological target: Thromboxane A2 receptor (Homo sapiens) (UniProt P21731); experiment: Displacement of [3H]SQ 29548 from human recombinant TXA2 receptor expressed in HEK293 cells; type: cell-based; conditions: concentration not given here
[23] = biological target: 5-hydroxytryptamine receptor 3A (Homo sapiens) (UniProt P46098); experiment: Displacement of [3H]BRL 43694 from human recombinant 5HT3 receptor expressed in CHO cells; type: cell-based; conditions: concentration not given here
Sequence of 5-hydroxytryptamine receptor 3A (Homo sapiens) (P46098 whole entry): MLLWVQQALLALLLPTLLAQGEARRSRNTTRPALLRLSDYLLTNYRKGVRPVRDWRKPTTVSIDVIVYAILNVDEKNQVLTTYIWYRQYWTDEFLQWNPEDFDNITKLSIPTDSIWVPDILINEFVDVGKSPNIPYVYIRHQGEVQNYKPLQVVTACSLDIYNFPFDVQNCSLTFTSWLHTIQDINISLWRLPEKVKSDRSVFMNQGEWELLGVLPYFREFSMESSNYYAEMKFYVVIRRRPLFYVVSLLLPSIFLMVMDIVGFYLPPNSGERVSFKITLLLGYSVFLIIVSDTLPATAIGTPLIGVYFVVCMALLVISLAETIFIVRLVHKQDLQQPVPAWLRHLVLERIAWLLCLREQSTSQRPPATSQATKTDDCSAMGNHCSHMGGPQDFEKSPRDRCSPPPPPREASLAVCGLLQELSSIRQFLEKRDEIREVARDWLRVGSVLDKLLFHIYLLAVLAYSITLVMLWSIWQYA

[24] = biological target: Sodium-dependent dopamine transporter (Homo sapiens) (UniProt Q01959); experiment: Inhibition of human dopamine transporter at 10 uM
Sequence of Sodium-dependent dopamine transporter (Homo sapiens) (Q01959 whole entry): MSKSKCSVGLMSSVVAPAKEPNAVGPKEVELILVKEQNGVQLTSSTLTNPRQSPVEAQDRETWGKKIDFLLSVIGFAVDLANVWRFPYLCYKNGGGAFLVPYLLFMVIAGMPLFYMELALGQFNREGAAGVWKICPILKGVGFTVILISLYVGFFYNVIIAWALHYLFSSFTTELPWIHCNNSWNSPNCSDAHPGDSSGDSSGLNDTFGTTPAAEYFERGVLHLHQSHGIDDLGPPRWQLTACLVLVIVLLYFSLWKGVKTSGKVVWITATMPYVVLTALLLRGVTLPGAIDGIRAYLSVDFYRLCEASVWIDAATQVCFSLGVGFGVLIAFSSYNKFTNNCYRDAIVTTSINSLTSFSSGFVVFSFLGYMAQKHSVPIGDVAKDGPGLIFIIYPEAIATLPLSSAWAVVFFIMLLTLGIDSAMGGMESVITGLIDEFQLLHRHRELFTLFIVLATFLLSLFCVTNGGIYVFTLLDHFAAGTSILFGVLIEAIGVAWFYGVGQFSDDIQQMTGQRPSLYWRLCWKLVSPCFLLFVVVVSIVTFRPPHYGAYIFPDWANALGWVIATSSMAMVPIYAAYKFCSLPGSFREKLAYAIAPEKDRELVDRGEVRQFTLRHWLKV

[25] = biological target: 5-hydroxytryptamine receptor 5A (Homo sapiens) (UniProt P47898); experiment: Displacement of [3H]LSD from human recombinant 5HT5A receptor expressed in CHO cells; type: cell-based; conditions: concentration not given here
[26] = biological target: Nociceptin receptor (Homo sapiens) (UniProt P41146); experiment: Displacement of [3H]nociceptin from human recombinant ORL1 receptor expressed in H recombinant HEK293 cells; type: cell-based; conditions: concentration not given here
[27] = biological target: Substance-K receptor (Homo sapiens) (UniProt P21452); experiment: Displacement of [125I]NKA from human recombinant NK2 receptor expressed in CHO cells; type: cell-based; conditions: concentration not given here
[28] = biological target: Beta-2 adrenergic receptor (Homo sapiens) (UniProt P07550); experiment: Displacement of [3H](-)CGP 12177 from human recombinant beta2 receptor expressed in CHO cells; type: cell-based; conditions: concentration not given here
[29] = biological target: T1, Trace amine-associated receptor 1 (Homo sapiens, UniProt Q96RJ0); experiment: Inhibition of human TAAR1
T1 sequence (Q96RJ0 whole entry): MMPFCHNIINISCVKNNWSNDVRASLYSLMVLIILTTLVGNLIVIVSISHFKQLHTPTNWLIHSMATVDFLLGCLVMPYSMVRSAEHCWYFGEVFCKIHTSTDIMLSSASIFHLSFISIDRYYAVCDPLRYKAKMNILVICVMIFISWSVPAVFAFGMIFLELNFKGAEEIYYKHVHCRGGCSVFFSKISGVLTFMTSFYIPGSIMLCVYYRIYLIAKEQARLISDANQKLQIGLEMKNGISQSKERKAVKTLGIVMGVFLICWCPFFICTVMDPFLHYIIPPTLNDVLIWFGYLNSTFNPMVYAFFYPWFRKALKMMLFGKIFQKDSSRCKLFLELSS
How it was run: (§2)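 In vitro cAMP functional assay with antagonism read as reversal of the response to the endogenous agonist beta-PEA. Efficacy was scaled so that 100% equals 0% minimum stimulation. Residual beta-PEA stimulation was taken at the highest test-compound concentration. Values are means of at least two independent experiments, with duplicates typically within a twofold margin.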

[30] = biological target: T1, Trace amine-associated receptor 1; experiment: Antagonist activity at human TAAR1 assessed as reversal of endogenous beta-PEA effect; type: functional; how it was run: as §2
[31] = biological target: D(1A) dopamine receptor (Homo sapiens) (UniProt P21728); experiment: Displacement of [3H]SCH 23390 from human recombinant dopamine D1 receptor expressed in CHO cells; type: cell-based; conditions: concentration not given here
Homo sapiens = species on record: Homo sapiens; experiment: Inhibition of human vasoactive intestinal peptide receptor VPAC1 at 10 uM
[32] = biological target: Vasopressin V1a receptor (Homo sapiens) (UniProt P37288); experiment: Displacement of [3H]AVP from human recombinant V1a receptor expressed in H recombinant CHO cells; type: cell-based; conditions: concentration not given here
Sequence of Vasopressin V1a receptor (Homo sapiens) (P37288 whole entry, looked up): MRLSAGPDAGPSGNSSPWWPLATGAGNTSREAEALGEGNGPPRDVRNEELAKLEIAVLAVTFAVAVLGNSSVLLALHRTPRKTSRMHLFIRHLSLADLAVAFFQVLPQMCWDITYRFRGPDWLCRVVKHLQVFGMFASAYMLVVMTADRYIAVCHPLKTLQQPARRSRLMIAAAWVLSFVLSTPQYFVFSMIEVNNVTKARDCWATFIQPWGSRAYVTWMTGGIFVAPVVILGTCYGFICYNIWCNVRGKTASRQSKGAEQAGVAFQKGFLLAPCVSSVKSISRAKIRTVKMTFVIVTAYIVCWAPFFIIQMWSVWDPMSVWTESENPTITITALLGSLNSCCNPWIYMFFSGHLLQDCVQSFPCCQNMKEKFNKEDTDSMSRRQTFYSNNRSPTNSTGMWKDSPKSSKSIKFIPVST

CCOc1cccc(NC(=O)c2ccc(N3CCCC3)c(C(F)(F)F)c2)c1 gave an inhibition [1] of 9%, an inhibition [2] of 22% and a clearance [3] of 87 mL/min/kg. It also gave an inhibition [4] of 13%, a bioavailability [5] of 74% and an inhibition [6] of 33%. The inhibition [7] was 6%, the inhibition [8] was 4% and the inhibition (Rattus norvegicus [9]) was 88%. It also gave an inhibition [10] of 5%, a half-life [11] of 1.9 h and a Ki [12] of 0.0009 µM. It also gave an inhibition [13] of 44%, an inhibition [14] of 13% and an inhibition [15] of 50%. It also gave an inhibition [16] of -10%, an inhibition [17] of 2% and an IC50 [18] of 4.54 µM. For the same compound, the inhibition (Rattus norvegicus [19]) was -8%, the Kp [20] was 0.5 and the inhibition at 10 µM [21] was 61%. It also gave an inhibition [22] of 8%, an inhibition [23] of 9% and an inhibition [24] of 43%. The inhibition [25] was 21%, the inhibition [26] was 15% and the inhibition [27] was 19%. For the same compound, the inhibition [28] was 6%, the Ki [29] was greater than 5 µM and the IC50 [30] was 7.49 µM. It also gave an inhibition [31] of 25%, an inhibition (Homo sapiens) of 13% and an inhibition [32] of 9%.
